Results: ChEMBL document CHEMBL1143009, “D- and L-2',3'-didehydro-2',3'-dideoxy-3'-fluoro-carbocyclic nucleosides: synthesis, anti-HIV activity and mechanism of resistance” (J Med Chem, 2007)

Experiments:
[1] = test system: Human immunodeficiency virus 1; test: Antiviral activity against HIV1 LAV1 in human PBM cells by RT assay; format: functional, organism-based; conditions: for EC50 / EC90: Human immunodeficiency virus 1, LAV1, PBMC
Outline: (§1)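 Human PBM cells were infected with HIV-1. The strain was LAI by default, or xxBRU where indicated. Antiviral activity was reported as EC50 and EC90.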

PBMC = test: Cytotoxicity against human PBMC; format: cell-based
Vero = test: Cytotoxicity against African green monkey Vero cells; format: cell-based; conditions: chlorocebus sabaeus
[2] = test system: Human immunodeficiency virus 1; test: Ratio of EC50 for lamivudine-resistant HIV1 M184V mutant to EC50 for HIV1 […]; format: functional
Outline: (§2)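 Human PBM cells infected with lamivudine-resistant HIV-1 M184V and, in parallel, wild-type HIV-1 (xxBRU where footnoted, otherwise LAI). EC50 was determined for each virus, and the mutant EC50 was divided by the wild-type EC50. Carbovir served as positive control.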

[3] = test system: Human immunodeficiency virus 1; test: Antiviral activity against HIV1 xxBRU in human PBM cells by RT assay; format: functional, organism-based; outline: as §1
[4] = test system: Human immunodeficiency virus 1; test: Antiviral activity against lamivudine-resistant HIV1 M184V mutant in human PBMC cells by RT assay; format: functional, organism-based; outline: as §2
[5] = Human immunodeficiency virus 1, xxBRU, PBMC
[6] = Human immunodeficiency virus 1, PBMC

Row | SMILES | EC50 [1] [µM] | EC90 [1] [µM] | ED90 [1] [µM] | Activity (PBMC) [µM] | Activity (Vero) [µM] | Ratio [2] | ED90 [3] [µM] | EC50 [3, 5] [µM] | EC50 [4, 6] [µM] | EC90 [4, 6] [µM] | EC90 [3, 5] [µM] | ED90 [4] [µM]
1 | Nc1ccn([C@H]2C=C(F)[C@H](CO)C2)c(=O)n1 | > 100 | – | >100 | > 100 | > 100 | – | – | – | – | – | – | –
2 | Cc1cn([C@@H]2C=C(F)[C@@H](CO)C2)c(=O)[nH]c1=O | 6.4 | > 100 | – | > 100 | > 100 | – | – | – | – | – | – | –
3 | Nc1ccn([C@@H]2C=C(F)[C@@H](CO)C2)c(=O)n1 | 7.1 | 72 | – | > 100 | > 100 | – | – | – | – | – | – | –
4 | OC[C@H]1C[C@H](n2cnc3c(O)ncnc32)C=C1F | > 100 | – | >100 | > 100 | > 100 | – | – | – | – | – | – | –
5 | OC[C@@H]1C[C@@H](n2cnc3c(O)ncnc32)C=C1F | > 100 | – | >100 | > 100 | > 100 | – | – | – | – | – | – | –
6 | Nc1ncnc2c1ncn2[C@@H]1C=C(F)[C@@H](CO)C1 | 10.3 | 33.5 | – | > 100 | > 100 | – | – | – | – | – | – | –
7 | Nc1nc2c(ncn2[C@H]2C=C[C@@H](CO)C2)c(=O)[nH]1 [CARBOVIR] | – | – | – | – | – | 2.3 | 0.27 | 0.087 | 0.2 | 1.1 | – | –
8 | Cc1cn([C@H]2C=C(F)[C@H](CO)C2)c(=O)[nH]c1=O | 68.8 | > 100 | – | > 100 | > 100 | – | – | – | – | – | – | –
9 | Nc1nc2c(ncn2[C@H]2C=C(F)[C@H](CO)C2)c(=O)[nH]1 | 0.41 | 2.8 | – | 21.1 | > 100 | 38.8 | – | 0.098 | 3.8 | – | 0.58 | 14.9

Further lines, with some results ahead:

Row | EC50 [1] [µM] | EC90 [1] [µM] | SMILES | ED90 [1] [µM] | Activity (PBMC) [µM] | Activity (Vero) [µM] | Ratio [2] | ED90 [3] [µM] | EC50 [3, 5] [µM] | EC50 [4, 6] [µM] | EC90 [4, 6] [µM] | EC90 [3, 5] [µM] | ED90 [4] [µM]
10 | 20.7 | > 100 | Nc1nc2c(ncn2[C@@H]2C=C(F)[C@@H](CO)C2)c(=O)[nH]1 | – | > 100 | > 100 | – | – | – | – | – | – | –
11 | > 100 | – | Cc1cn([C@@H]2C[C@@H](CO)C(F)(F)C2)c(=O)[nH]c1=O | >100 | > 100 | > 100 | – | – | – | – | – | – | –
12 | > 100 | – | Nc1ccn([C@@H]2C[C@@H](CO)C(F)(F)C2)c(=O)n1 | >100 | > 100 | > 100 | – | – | – | – | – | – | –
13 | > 100 | – | Nc1nc2c(ncn2[C@@H]2C[C@@H](CO)C(F)(F)C2)c(=O)[nH]1 | >100 | > 100 | > 100 | – | – | – | – | – | – | –
14 | > 100 | – | OC[C@@H]1C[C@@H](n2cnc3c(O)ncnc32)CC1(F)F | >100 | > 100 | > 100 | – | – | – | – | – | – | –
15 | 14.8 | 40.6 | Nc1ncnc2c1ncn2[C@H]1C=C(F)[C@H](CO)C1 | – | > 100 | > 100 | – | – | – | – | – | – | –
16 | > 100 | – | Nc1ncnc2c1ncn2[C@@H]1C[C@@H](CO)C(F)(F)C1 | >100 | 95.1 | > 100 | – | – | – | – | – | – | –
